We go through 2 molecules from PMC11164094 (International Journal of Nanomedicine, 2024).

In brackets after ≈: the same amount, converted by molar mass.

One data set relates to HUA mice. Kind of data set: In vivo anti-hyperuricemia study. Set-up: species or system KM mice. The settings on record: for serum UA level vs HUA group: gavage once daily, 5 mg/kg FEB, 10 mg/kg OBB, 1, 2, 4 mg/kg OBB-HP-β-CD SDDS. The procedure, abridged:
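KM mice (male, 20 ± 2 g, 4 weeks, SPF) were acclimatised ≥7 days at 24 ± 1°C, n = 10/group. Hyperuricemia was induced daily for 10 days with PO 300 mg/kg i.p. plus HX 300 mg/kg oral. Test compound was gavaged 1 h post-challenge, once daily for 7 days. Kidneys were taken 1 h after the last dose, fixed 24 h in 4% PFA, paraffin-embedded, sectioned at 4 μm, H&E-stained and blind-scored at 200× (n = 3).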

The conditions of data set [1]: previous study; cited from earlier work.
A short description of data set [2]: Solubility test of OBB in different dissolution media and excipient solutions. The note with it: for Solubility: 25°C, shaken 24 h. The format is physicochemical. The method, boiled down:
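Excess test compound was added to each medium, with solid excipients made up as 25 mg/mL aqueous solutions. Samples were shaken at 90 rpm and 25°C for 24 h to reach equilibrium. They were then centrifuged (9000 ×g, 20 min), and the supernatant was filtered (0.22 µm), diluted and quantified by HPLC. HPLC used a C18 column with methanol-water 70:30 and 0.1% formic acid, isocratic at 1.0 mL/min, 30°C.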

Data set [3] in a line: Pharmacokinetic study in rats. The format is in vivo. The settings on record: male, Sprague Dawley, rat, blood, oral, 50 mg/kg. The method, boiled down:
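Male Sprague Dawley rats (200–240 g) were fasted overnight with free water and dosed in groups of 6. Dose was 50 mg/kg test compound, given p.o. as raw material or as HP-β-CD supersaturated formulation, or i.v. as formulation. Heparinized orbital blood was drawn at 0.083–24 h. Acetonitrile protein precipitation with piperine internal standard; centrifuged 2000 ×g, 10 min; residue redissolved in methanol, filtered; HPLC.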

Data set [4] can be described thus: Appearance and solubility of prepared samples in water. The format is physicochemical.
The conditions of data set [5]: previous study; cited from earlier work. The source holds these as a separate data set.

As to `Cc1nc(-c2ccc(OCC(C)C)c(C#N)c2)sc1C(=O)O` [FEB, febuxostat, reference compound], in the data set with HUA mice, the “renal histopathological damage (H&E) vs HUA group” value was “effectively ameliorated” and the “serum UA level vs HUA group” value is listed as “significantly decreased”.
The solubility is the concentration that dissolves in the medium under given conditions. A higher solubility goes with a readily soluble substance. What is called bioavailability is the share of a dose that reaches the circulation, judged against a reference dose that is usually intravenous. `COc1ccc2cc3n(c(=O)c2c1OC)CCc1cc2c(cc1-3)OCO2` [OBB, Oxyberberine]: the anti-hyperuricemic activity result in data set [1] is listed as “comparable to the first-line agent febuxostat”. The solubility at 24 h in data set [2] (artificial gastric fluid) is about 0.32 µg/mL (≈ 0.911 µM). Also, the Solubility result in data set [2] (artificial intestinal fluid) is recorded as “completely insoluble”. For the same molecule, the Solubility entry in data set [2] (water) is “completely insoluble”. In addition, in the data set with HUA mice, the “renal histopathological damage (H&E) vs HUA group” value is given as “effectively ameliorated” and the “serum UA level vs HUA group” value is given as “significantly decreased”. For the same molecule, the bioavailability in data set [3] came to 1.55%. Moreover, the “appearance after addition of water and sufficient stirring” value in data set [4] was “remained cloudy”. Further, the safety profile result in data set [5] was “favorable safety profile”.
